Results: PMC8502542 (International Journal of Nanomedicine, 2021)

How the values were obtained:
MIA PaCa-2 cell line = assay: MTT cytotoxicity and combination index; format: cell-based, human; details: MIA PaCa-2, MTT, 72 hours
How it was run: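 MIA PaCa-2 (ATCC) seeded at 3×10^3 cells/well and grown 24 h at 37°C, 5% CO2. Exposed 72 h to test compound (DMSO solution, solvent-based, or albumin nanoparticle form) at 0.01, 0.1, 1, 5, 10, 50, 100 and 1000 ng/mL. MTT (0.5 mg/mL) added for 2 h, formazan dissolved in DMSO, A550 read. Survival expressed as % of control wells.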

[1] = plasma, after administration; cited from earlier work

CC(=O)O[C@H]1C(=O)[C@@]2(C)[C@H]([C@H](OC(=O)c3ccccc3)[C@]3(O)C[C@H](OC(=O)[C@H](O)[C@@H](NC(=O)c4ccccc4)c4ccccc4)C(C)=C1C3(C)C)[C@]1(OC(C)=O)CO[C@@H]1C[C@@H]2O [PTXfree, paclitaxel]
IC50, weight ratio CFZ:PTX 0: 1 (MIA PaCa-2 cell line; PTX form alone): 0.44 ng/mL

CC(C)C[C@H](NC(=O)[C@H](CCc1ccccc1)NC(=O)CN1CCOCC1)C(=O)N[C@@H](Cc1ccccc1)C(=O)N[C@@H](CC(C)C)C(=O)[C@@]1(C)CO1 [CFZfree, carfilzomib]
IC50, weight ratio CFZ:PTX 1: 0 (MIA PaCa-2 cell line; CFZ form alone): 8.90 ng/mL
initial half-life (T1/2,initial) [1]: < 20 min
